Assay outcomes deposited in PubChem BioAssay by Johns Hopkins Ion Channel Center.
The list is not random: actives were taken first. Their share in the collection is about 2.3%.
TRPC4 agonist: activators of mouse TRPC4 channel, primary screen, Fluo4 calcium, HEK293 TRPC4beta/mu-opioid cells; B-score at 10 µM; AID 2237, 2010; 310,000 compounds, 0.49% hits; Short transient receptor potential channel 4 (Mus musculus), Q9QUQ5; Fluo4 calcium fluorescence; stronger effect = higher value;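 active = B-score above 5 SD of library B-scores, and initial fluorescence ratio not above library mean plus 5 SD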;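 also: positive B-score marks a calcium rise read as TRPC4 activation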
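Test system: HEK293 cells stably co-expressing mouse TRPC4beta and mu-opioid receptor | Schedule: Fluo4 dye loading 45 min at room temperature, 110 s recording | Measured by: Kinetic Fluo4 calcium fluorescence, 5 s baseline at 1 Hz | Evaluation: B score of integrated ratio | Controls: Buffer (low) and maximal DAMGO (high)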
TRPC4 potent: positive allosteric modulators of TRPC4, primary screen, cell-based, mouse TRPC4beta, HEK293 mu-opioid, Fluo-4 calcium. DAMGO EC20, Fluo-4 Ca2+ flux; stronger effect = higher value. AID 2227, 2009. B-score at 10 µM. 310,000 compounds, 0.42% hits;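 active = B-score of calcium response area above 5 SD of library B-scores, with initial fluorescence ratio within 5 SD of library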;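 also: B-score of integrated fluorescence ratio over time as area under calcium response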
TRPC6 inhibitor: mouse TRPC6 channel inhibitors, primary screen, cell-based, HEK293, membrane potential dye. ACh-evoked depolarization; stronger effect = lower value. B-score at 10 µM. 310,000 compounds, 1.1% hits. AID 2553, 2010;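 active = B-score under library mean minus 3 SD, initial fluorescence not abnormally high, positive integrated signal ratio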;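 also: B-score derived from integrated fluorescence ratio over the kinetic read; more negative B-score means stronger inhibition of depolarization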
TRPC4 inh: inhibitors of mouse TRPC4 channel, primary screen, Fluo4 calcium, HEK293 TRPC4beta/mu-opioid cells | Short transient receptor potential channel 4 (Mus musculus), Q9QUQ5 | DAMGO-evoked Fluo4 calcium flux; stronger effect = lower value | B-score at 10 µM | 300,000 compounds, 0.39% hits | AID 2247, 2010;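 active = B-score over 3 SD under the library average, no early fluorescence shift, positive overall ratio signal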
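Assay system: Stable TRPC4beta/mu-opioid receptor HEK293 cells | Reagent: DAMGO in two steps, submaximal then maximal | Compound dosing: Single concentration per test compound | Signal: Fluo4 Ca2+ flux fluorescence | Evaluation: Per-well B score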
TRPC6 activator: mouse TRPC6 channel activators, primary screen, cell-based, HEK293, membrane potential dye. B-score at 10 µM. 310,000 compounds, 0.13% hits. Short transient receptor potential channel 6 (Mus musculus), Q61143. AID 2550, 2010. HEK293-TRPC6 membrane potential dye fluorescence; stronger effect = higher value;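 active = B-score of the integrated fluorescence ratio above library mean plus 3 SD, and starting fluorescence ratio within library mean plus 5 SD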;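 also: higher score means more depolarization so channel activation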
* hit, by the source's call; i = inactive.

SMILES	TRPC4 agonist	TRPC4 potent	TRPC6 inhibitor	TRPC4 inh	TRPC6 activator
COc1cc(/C=C(/NC(=O)c2ccccc2)C(=O)Nc2ccc(O)cc2)c([N+](=O)[O-])cc1OC	i	i	i	i	i
Cc1oc(-c2ccccc2F)nc1CS(=O)(=O)CC(=O)NCCCN1CC(C)CC(C)C1 (centres undefined)	57*	i	i	i	i
CCN(CC)CCn1c(NCc2ccco2)nc2ccccc21	i	i	i	i	i
CC1(C)COCN1S(=O)(=O)c1ccc(C(=O)Nc2nnc(-c3ccc(Cl)s3)o2)cc1	111*	i	i	-5*	i
COc1ccc(CN2CCCC2C(=O)Nc2ccc(OC)c(OC)c2)cc1OC (centres undefined)	i	i	-5.69*	i	i
COC(=O)CSc1nnc2n(-c3ccc(OC)cc3)c(=O)c3c4c(sc3n12)CCCCC4	i	i	i	-7*	i
CSCc1c(C(=O)NCCc2ccccn2)oc2ccccc12	i	12*	i	i	i
CSc1ncc(S(=O)(=O)c2ccccc2)c(=O)[nH]1	i	i	i	i	i
c1ccc(-c2ccccc2OCCOCCN2CCCCC2)cc1	i	i	i	-5*	i
Cc1cc(C)c(C)c(OCCCN(C)C)c1	126*	13*	i	i	i
CCN(CC)CCN(C(=O)c1ccc(Br)s1)c1nc2cc3c(cc2s1)OCCO3	i	i	i	i	i
Cc1cc(NC(=O)CCC(=O)N(c2ccc(F)cc2)C(C(=O)NC2CCCC2)c2cccnc2)no1 (centres undefined)	i	i	i	i	i
CC(=O)Cn1ncc(N2CCOCC2)cc1=O	i	i	i	-8*	i
CN1CCN(CC(=O)N2c3ccccc3C(=O)Nc3cccnc32)CC1	i	i	-5.97*	i	i
CC(C)CN(C(=O)COC(=O)CNC(=O)c1ccccc1)c1c(N)n(Cc2ccccc2)c(=O)[nH]c1=O	i	i	i	i	i
CCCCN1C(=O)C(=O)N(CC(=O)Nc2ccccc2C(=O)OCC)C1=O	i	i	i	i	i
O=C(c1ccccc1)N1CCN(Cc2c[nH]c3ccccc23)CC1	i	i	i	i	i
C/C(=N/NC(=O)c1ccc(Cn2cccn2)o1)c1cccc(NC(=O)c2ccncc2)c1	62*	i	i	-6*	i
O=C(CN1CCCCC1)Nc1cc(Cl)ccc1Oc1ccccc1	i	i	i	i	i
CCCn1c(=N)c(C(=O)NCC2CCCO2)cc2c(=O)n3cccc(C)c3nc21 (centres undefined)	i	i	i	i	i
Cc1cccc(-n2nc(C)c3c(C(=O)O)cc(-c4cccs4)nc32)c1	i	i	i	-6*	i
CN(C)CC/C=C1\c2cc(Cl)ccc2Sc2cc(F)c(F)cc21	i	i	-5.54*	i	i
NC(N)=NC(=O)Cc1c(Cl)cccc1Cl	46*	i	i	i	i
COc1ccc(C(CNC(=O)CSc2ccccc2C)N(C)C)cc1 (centres undefined)	116*	i	i	i	i
O=C(c1cccc(NS(=O)(=O)c2ccc(F)c(F)c2)c1)N1CCN(Cc2ccccc2)CC1	81*	i	i	i	i
SMILES	TRPC4 agonist	TRPC4 potent	TRPC6 inhibitor	TRPC4 inh	TRPC6 activator
Cc1c(C(=O)N(Cc2cccs2)C2CCS(=O)(=O)C2)oc2ccccc12 (centres undefined)	67*	i	i	i	i
Cc1ccc2[nH]cc(CCNC(=O)c3cccs3)c2c1	i	i	i	i	i
COc1ccc(OC)c(NC(=O)C2CCN(C(=O)C3CC(=O)N(c4ccc(C)cc4)C3)CC2)c1 (centres undefined)	i	i	i	i	i
C=CCOc1ccc(Br)cc1CNC(C)(C)CO	i	i	i	-7*	i
CCOc1ccc(/C=C/C2=Cc3c(sc(NC(=O)CSc4n[nH]c(N)n4)c3C#N)C(C)(C)C2)cc1	i	17*	i	i	i
CCN(CC)c1ncnc2scc(C3COc4ccccc4O3)c12 (centres undefined)	i	i	i	-7*	i
O=C(N/N=C/c1cc([N+](=O)[O-])ccc1O)c1cccc2ccccc12	i	i	i	i	i
CCC1CCCCN1Cc1nc2c(c(=O)n(C)c(=O)n2C)n1CCCc1ccccc1 (centres undefined)	i	i	i	i	i
Cc1ccc2c(c1)N(C(=O)CCC(=O)Nc1ccccc1Br)CC(C)O2 (centres undefined)	i	i	i	-9*	i
O=C(NC1CCCN(Cc2ccc(Cl)cc2)C1)c1ccoc1 (centres undefined)	43*	i	i	i	i
CCSc1nnc([C@H](Cc2c[nH]c3ccccc23)NC(=O)OC(C)(C)C)o1	i	17*	i	i	i
CC(=O)Nc1cccc(C(=O)OC(C(=O)c2ccc(C)cc2)c2ccccc2)c1 (centres undefined)	i	17*	i	i	i
Cc1cccc(-c2csc(N)c2C(=O)OC(C)C)c1	i	i	i	-6*	i
O=C(N=C1SC2CS(=O)(=O)CC2N1c1cccc(Cl)c1Cl)C1CCCO1 (centres undefined)	i	i	i	i	i
CCOC(=O)N1CCC(c2cc(=O)n3[nH]cc(C(=O)OC)c3n2)CC1	i	i	i	i	i
Cc1cc(NCc2ccccc2)nc2ccccc12	51*	i	i	-7*	i
CC(NCCC1(C(C)C)CCOC(C)(C)C1)c1cccs1 (centres undefined)	i	i	i	i	i
CC1CCN(Cc2c(C(=O)N/N=C/c3cc(Br)ccc3O)nnn2-c2nonc2N)CC1	i	i	i	i	i
CCC1CCc2sc(C(=O)NCC(c3ccc(OC)cc3)N3CCCC3)cc2C1 (centres undefined)	55*	i	i	i	i
COc1ccc(S(=O)(=O)Nc2cccc(N(C)S(C)(=O)=O)c2)cc1Br	i	i	i	i	i
CS(=O)c1ccccc1-c1nc(-c2ccc(Cl)cc2)no1 (centres undefined)	i	i	i	i	i
C=CCn1c(NC(C)c2cc(Cl)ccc2O)nc2ccccc21 (centres undefined)	i	i	i	-6*	i
